Activity calls are given as the source filed them. The calls are words filed in the database; no cut-off is given here.
Key:
HOS = test: Cytotoxicity against human HOS cells assessed as growth inhibition after 72 hrs by calcein AM staining-based fluoroscence assay; format: functional, cell-based
HeLa = test: Cytotoxicity against human HeLa cells assessed as growth inhibition after 72 hrs by calcein AM staining-based fluoroscence assay; format: functional, cell-based
MCF7 = test: Cytotoxicity against human MCF7 cells assessed as growth inhibition after 72 hrs by calcein AM staining-based fluoroscence assay; format: functional, cell-based; settings: MCF7, 72 h
K562 = test: Cytotoxicity against human K562 cells assessed as growth inhibition after 72 hrs by calcein AM staining-based fluoroscence assay; format: functional, cell-based; settings: K562, 72 h
[1] = biological target: Cyclin-dependent kinase 2/cyclin E1 (Homo sapiens, UniProt P24941); test: Inhibition of human recombinant CDK2/Cyclin E expressed in baculovirus infected sf9 cells using histone H1 as substrate
G-361 [2] = test: Cytotoxicity against human G361 cells assessed as growth inhibition after 72 hrs by calcein AM staining-based fluoroscence assay; format: functional, cell-based; settings: G-361, 72 h
HCT-116 = test: Cytotoxicity against human HCT116 cells assessed as growth inhibition after 72 hrs by calcein AM staining-based fluoroscence assay; format: functional, cell-based; settings: HCT-116, 72 h
G-361 [3] = test: Induction of apoptosis in human G361 cells assessed as caspase 9 activation using Ac-DEHD-AMC as substrate at 300 nM after 24 hrs by fluorimetry assay; format: functional, cell-based; settings: in the assay text read “Ac-LEHD-AMC” for “Ac-DEHD-AMC”
Procedure, shortened: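 G361 lysates were made in CHAPS extraction buffer, pH 7.4, clarified at 10000g, and protein-equalized. They were incubated 24 h with 100 μM Ac-LEHD-AMC in 100 mM HEPES pH 7.5, 0.5 mM EDTA, 20% glycerol, 5 mM DTT. AMC fluorescence read at 355/460 nm (ex/em).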

G-361 [4] = test: Induction of apoptosis in human G361 cells assessed as induction of caspase-7 clevage at 300 nM after 24 hrs by immunoblotting analysis; format: functional, cell-based
Procedure, shortened: (§1)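 Treated G361 cells harvested into Laemmli sample buffer. Proteins resolved by SDS-PAGE and blotted to nitrocellulose. Membranes blocked, probed overnight with specific primary antibodies, then peroxidase-conjugated secondaries. ECL detection by CCD camera. Actin served as loading control.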

[5] = biological target: Cyclin-dependent kinase 9 (Homo sapiens) (UniProt P50750); test: Inhibition of CDK9-mediated RNA polymerase 2 phosphorylation at ser2 in human G361 cells at 300 nM after 24 hrs by immunoblotting analysis; format: cell-based; settings: G-361; procedure, shortened: as §1
G-361 [6] = test: Induction of apoptosis in human G361 cells assessed as induction of caspase-3 clevage at 300 nM after 24 hrs by immunoblotting analysis; format: functional, cell-based; procedure, shortened: as §1
G-361 [7] = test: Induction of apoptosis in human G361 cells assessed as caspase 3/7 activation using Ac-DEVD-AMC as substrate at 300 nM after 24 hrs by fluorimetry assay; format: functional, cell-based
CDK2/CDK4 (Homo sapiens) = CDK2/CDK4 (Homo sapiens) (UniProt P11802+P24941); test: Inhibition of CDK2/4-mediated retinoblastoma protein phosphorylation at ser780 in human G361 cells at 300 nM after 24 hrs by immunoblotting analysis; format: cell-based; settings: G-361; procedure, shortened: as §1
G-361 [8] = test: Induction of apoptosis in human G361 cells assessed as induction of PARP-1 clevage at 300 nM after 24 hrs by immunoblotting analysis; format: functional, cell-based; procedure, shortened: as §1
G-361 [9] = test: Induction of apoptosis in human G361 cells assessed as induction of caspase-9 clevage at 300 nM after 24 hrs by immunoblotting analysis; format: functional, cell-based; procedure, shortened: as §1
G-361 [10] = test: Induction of apoptosis in human G361 cells assessed as decrease in Mcl-1 at 300 nM after 24 hrs by immunoblotting analysis; format: functional, cell-based; procedure, shortened: as §1
G-361 [11] = test: Induction of apoptosis in human G361 cells assessed as decrease in Mcl-1 protein level at 300 nM after 24 hrs by immunoblotting analysis; format: functional, cell-based; procedure, shortened: as §1
[12] = biological target: Cyclin-dependent kinase 1 (Homo sapiens, UniProt P06493); test: Inhibition of human recombinant CDK1
[13] = biological target: Cyclin-dependent kinase 2/cyclin E1 (Homo sapiens) (UniProt P24864+P24941); test: Ratio of roscovitine IC50 to compound IC50 for human recombinant CDK2/Cyclin E; format: protein-complex assay

Cyclin-dependent kinase 9 (Homo sapiens), sequence (P50750 whole entry): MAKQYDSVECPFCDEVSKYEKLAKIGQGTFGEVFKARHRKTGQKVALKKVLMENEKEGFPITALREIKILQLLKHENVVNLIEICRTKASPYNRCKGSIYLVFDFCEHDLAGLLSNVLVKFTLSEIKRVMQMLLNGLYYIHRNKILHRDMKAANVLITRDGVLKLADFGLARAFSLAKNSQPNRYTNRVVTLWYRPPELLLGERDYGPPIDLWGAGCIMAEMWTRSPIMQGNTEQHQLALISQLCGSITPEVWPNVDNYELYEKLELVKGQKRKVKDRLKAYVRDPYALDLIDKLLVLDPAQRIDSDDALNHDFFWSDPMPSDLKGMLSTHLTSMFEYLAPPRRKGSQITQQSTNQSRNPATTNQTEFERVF
Cyclin-dependent kinase 1, sequence (P06493 whole entry): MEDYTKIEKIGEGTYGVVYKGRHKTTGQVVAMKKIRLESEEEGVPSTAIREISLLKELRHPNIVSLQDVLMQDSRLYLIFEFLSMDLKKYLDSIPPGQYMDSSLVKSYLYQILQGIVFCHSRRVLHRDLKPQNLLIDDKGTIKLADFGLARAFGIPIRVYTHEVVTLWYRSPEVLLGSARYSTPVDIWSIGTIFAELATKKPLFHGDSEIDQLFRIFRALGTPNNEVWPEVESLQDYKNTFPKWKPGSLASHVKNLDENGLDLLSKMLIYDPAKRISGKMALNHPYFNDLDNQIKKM

Row | IC50 [1] | Inhibition of RNA polymerase II Ser2 phosphorylation (qualitative) [5] | inhibition (CDK2/CDK4 (Homo sapiens)) | IC50 [12] | Ratio IC50 [13] | Structure (SMILES) | IC50 (HOS) | IC50 (HeLa) | IC50 (MCF7) | IC50 (K562) | IC50 (G-361 [2]) | IC50 (HCT-116) | Activity (G-361 [3]) | Activity (G-361 [4]) | Activity (G-361 [6]) | Activity (G-361 [7]) | Activity (G-361 [8]) | Activity (G-361 [9]) | Activity (G-361 [10]) | Activity (G-361 [11])
1 | 23 nM | – | – | – | – | OC1CCC(Nc2nc(NCc3ccc(-c4ccco4)nc3)c3ncn(C4CCCC4)c3n2)CC1 (stereo unspecified) | 180 nM | 247 nM | 390 nM | 303 nM | 443 nM | 617 nM | – | – | – | – | – | – | – | –
2 | 14 nM | Active | Active | – | – | NC1CCC(Nc2nc(NCc3ccc(-c4cccc(F)c4)nc3)c3ncn(C4CCCC4)c3n2)CC1 (stereo unspecified) | 44 nM | 36 nM | 33 nM | 61 nM | 49 nM | 74 nM | Active | Active | Active | Active | Active | Active | Active | Active
3 | – | – | – | – | – | NC1CCC(Nc2nc(NCc3ccc(Br)cc3)c3ncn(C4CCCC4)c3n2)CC1 (stereo unspecified) | 995 nM | 1510 nM | 850 nM | 1170 nM | 1480 nM | 790 nM | – | – | – | – | – | – | – | –
4 | 18 nM | – | – | – | – | NC1CCC(Nc2nc(NCc3ccc(-c4ccsc4)nc3)c3ncn(C4CCCC4)c3n2)CC1 (stereo unspecified) | 89 nM | 75 nM | 100 nM | 150 nM | 272 nM | 145 nM | Active | Active | Active | Active | Active | Active | Active | Active
5 | 12 nM | Active | Active | – | – | NC1CCC(Nc2nc(NCc3ccc(-n4cccn4)cc3)c3ncn(C4CCCC4)c3n2)CC1 (stereo unspecified) | 103 nM | 170 nM | 139 nM | 119 nM | 220 nM | 320 nM | Active | Active | Active | Active | Active | Active | Active | Active
6 | 34 nM | – | – | – | – | COc1ccccc1-c1ccc(CNc2nc(NC3CCC(N)CC3)nc3c2ncn3C2CCCC2)cn1 (stereo unspecified) | 122 nM | 39 nM | 82 nM | 66 nM | 140 nM | 177 nM | – | – | – | – | – | – | – | –
7 | 26 nM | – | – | – | – | NC1CCC(Nc2nc(NCc3ccc(-c4ccccc4)cc3)c3ncn(C4CCCC4)c3n2)CC1 (stereo unspecified) | – | – | – | – | – | – | – | – | – | – | – | – | – | –
8 | 18 nM | – | – | 93 nM | – | Nc1ccccc1CNc1nc(NC2CCC(N)CC2)nc2c1ncn2C1CCCC1 (stereo unspecified) | 2030 nM | 1030 nM | 2330 nM | 4040 nM | 2070 nM | 2300 nM | – | – | – | – | – | – | – | –
9 | – | – | – | – | – | CC[C@H](CO)Nc1nc(NCc2ccccc2)c2ncn(C(C)C)c2n1 [SELICICLIB] | – | 28600 nM | 12300 nM | – | – | – | – | – | – | – | – | – | – | –
10 | 20.5 nM | – | – | – | – | Nc1ccccc1-c1ccc(CNc2nc(NC3CCC(N)CC3)nc3c2ncn3C2CCCC2)cc1 (stereo unspecified) | 1880 nM | 1010 nM | 977 nM | 1110 nM | 4120 nM | 930 nM | – | – | – | – | – | – | – | –
11 | 10 nM | Active | Active | – | – | NC1CCC(Nc2nc(NCc3ccc(-c4ccco4)nc3)c3ncn(C4CCCC4)c3n2)CC1 (stereo unspecified) | 44 nM | 30 nM | 33 nM | 67 nM | 97 nM | 86 nM | Active | Active | Active | Active | Active | Active | Active | Active
12 | 8 nM | – | – | 23 nM | – | NC1CCC(Nc2nc(NCc3cc(Cl)ccc3O)c3ncn(C4CCCC4)c3n2)CC1 (stereo unspecified) | 490 nM | 750 nM | 430 nM | 690 nM | 390 nM | 350 nM | – | – | – | – | – | – | – | –
13 | 33.5 nM | – | – | – | – | NC1CCC(Nc2nc(NCc3ccc(-c4cccc(F)c4)cc3)c3ncn(C4CCCC4)c3n2)CC1 (stereo unspecified) | 211 nM | 445 nM | 293 nM | 290 nM | 815 nM | 551 nM | – | – | – | – | – | – | – | –
14 | 478 nM | – | – | > 999 nM | – | CC(C)(O)CNc1nc(NCc2ccc(-c3ccco3)cc2)c2ncn(C3CCCC3)c2n1 | 21400 nM | 14800 nM | 15300 nM | 16800 nM | 17400 nM | 16700 nM | – | – | – | – | – | – | – | –
15 | 33 nM | – | – | – | – | COc1ccccc1-c1ccc(CNc2nc(NC3CCC(N)CC3)nc3c2ncn3C2CCCC2)cc1 (stereo unspecified) | 150 nM | 333 nM | 303 nM | 347 nM | 545 nM | 430 nM | – | – | – | – | – | – | – | –
16 | 14 nM | – | – | – | – | NC1CCC(Nc2nc(NCc3ccc(-c4ccsc4)cc3)c3ncn(C4CCCC4)c3n2)CC1 (stereo unspecified) | 120 nM | 220 nM | 145 nM | 150 nM | 570 nM | 315 nM | – | – | – | – | – | – | – | –
17 | 4 nM | Active | Active | – | 20 | NC1CCC(Nc2nc(NCc3ccc(-c4cccs4)nc3)c3ncn(C4CCCC4)c3n2)CC1 (stereo unspecified) | 32 nM | 40 nM | 92 nM | 100 nM | 150 nM | 97 nM | Active | Active | Active | Active | Active | Active | Active | Active
18 | 120 nM | – | – | 555 nM | – | CC(C)(O)CNc1nc(NCc2ccc(-c3ccco3)nc2)c2ncn(C3CCCC3)c2n1 | 560 nM | 667 nM | 1300 nM | 1420 nM | 2100 nM | 1270 nM | – | – | – | – | – | – | – | –
19 | 20 nM | – | – | – | – | NC1CCC(Nc2nc(NCc3ccc(-c4cccs4)cc3)c3ncn(C4CCCC4)c3n2)CC1 (stereo unspecified) | 247 nM | 358 nM | 290 nM | 307 nM | 655 nM | 592 nM | – | – | – | – | – | – | – | –
20 | 31 nM | – | – | 184 nM | – | NC1CCC(Nc2nc(NCc3ccc(-c4ccccc4)nc3)c3ncn(C4CCCC4)c3n2)CC1 (stereo unspecified) | 206 nM | 114 nM | 483 nM | – | 895 nM | 563 nM | – | – | – | – | – | – | – | –
21 | – | – | – | – | – | NC1CCC(Nc2nc(NCc3ccc(Br)nc3)c3ncn(C4CCCC4)c3n2)CC1 (stereo unspecified) | 935 nM | 633 nM | 483 nM | 1180 nM | 640 nM | 577 nM | – | – | – | – | – | – | – | –
22 | 10 nM | – | – | – | – | Nc1ccccc1-c1ccc(CNc2nc(NC3CCC(N)CC3)nc3c2ncn3C2CCCC2)cn1 (stereo unspecified) | 398 nM | 535 nM | 117 nM | 200 nM | 730 nM | 635 nM | – | – | – | – | – | – | – | –
23 | 68 nM | – | – | 777 nM | – | NC1CCC(Nc2nc(NCc3ccc(-c4ccccc4O)cc3)c3ncn(C4CCCC4)c3n2)CC1 (stereo unspecified) | 1160 nM | 4180 nM | 2910 nM | 2610 nM | 4150 nM | 4350 nM | – | – | – | – | – | – | – | –
24 | 13 nM | – | – | – | – | NC1CCC(Nc2nc(NCc3ccc(-c4ccoc4)cc3)c3ncn(C4CCCC4)c3n2)CC1 (stereo unspecified) | 140 nM | 140 nM | 247 nM | 287 nM | 670 nM | 1040 nM | – | – | – | – | – | – | – | –
25 | 11.4 nM | – | – | – | – | NC1CCC(Nc2nc(NCc3ccc(-c4ccco4)cc3)c3ncn(C4CCCC4)c3n2)CC1 (stereo unspecified) | 102 nM | 71 nM | 85 nM | 96 nM | 164 nM | 129 nM | – | – | – | – | – | – | – | –

Reference: ChEMBL document CHEMBL2401709 (J Med Chem, 2013)
